ChEMBL document CHEMBL1122064, “Synthesis and biological evaluation of 17-[131I]iodo-9-telluraheptadecanoic acid, a potential imaging agent” (J Med Chem, 1982)

Key:
Rattus norvegicus [1] = test: Distribution of radioactivity in kidneys of Fischer 344 female rat after 2 hr of intravenous administration; assay type: ADME, organism-based, Kidney; settings: in vivo
How it was run: (§1)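 Female Fischer 344 rats (10-12 weeks, 170-200 g) with food and water ad libitum. The 131I-labelled fatty acid was taken up in ethanol, added dropwise to stirred 6% BSA at 40 °C (final ethanol 10%), filtered, and injected into a lateral tail vein under ether. Rats were CO2-anaesthetised and killed; organs were excised, rinsed, blotted, weighed and Ge(Li)-counted. Results are mean (range) % injected dose/g.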

Rattus norvegicus [2] = test: Distribution of radioactivity in Thyroid of Fischer 344 female rat after 10 min of intravenous administration; assay type: ADME, organism-based; settings: in vivo; how it was run: as §1
Rattus norvegicus [3] = test: Distribution of radioactivity in brain of Fischer 344 female rat after 2 min of intravenous administration; assay type: ADME, organism-based; settings: in vivo; how it was run: as §1
Rattus norvegicus [4] = test: Distribution of radioactivity in lungs of Fischer 344 female rat after 7 days of intravenous administration; assay type: ADME, organism-based, Lung; settings: in vivo, 168 h
How it was run: (§2)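 Female Fischer 344 rats, 10-12 weeks old, 170-200 g, fed ad libitum. The 131I-labelled fatty acid was dissolved in absolute ethanol, added dropwise to stirred 6% bovine serum albumin at 40 °C (final ethanol 10%), filtered, and injected into a lateral tail vein under ether anaesthesia. Organs were excised, rinsed, blotted and weighed, then counted by Ge(Li) analyzer as percent injected dose/g.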

Rattus norvegicus [5] = test: Distribution of radioactivity in lungs of Fischer 344 female rat after 2 hr of intravenous administration; assay type: ADME, organism-based, Lung; settings: in vivo; how it was run: as §2
Rattus norvegicus [6] = test: Distribution of radioactivity in blood of Fischer 344 female rat after 4 days of intravenous administration; assay type: ADME, organism-based; settings: in vivo, 96 h; how it was run: as §1
Rattus norvegicus [7] = test: Distribution of radioactivity in blood of Fischer 344 female rat after 2 hr of intravenous administration; assay type: ADME, organism-based; settings: in vivo; how it was run: as §1
Rattus norvegicus [8] = test: Distribution of radioactivity in kidneys of Fischer 344 female rat after 7 days of intravenous administration; assay type: ADME, organism-based, Kidney; settings: in vivo, 168 h; how it was run: as §1
Rattus norvegicus [9] = test: Distribution of radioactivity in brain of Fischer 344 female rat after 10 min of intravenous administration; assay type: ADME, organism-based; settings: in vivo; how it was run: as §1
Rattus norvegicus [10] = test: Distribution of radioactivity in brain of Fischer 344 female rat after 6 hr of intravenous administration; assay type: ADME, organism-based; settings: in vivo; how it was run: as §1
Rattus norvegicus [11] = test: Distribution of radioactivity in heart of Fischer 344 female rat after 10 min of intravenous administration; assay type: ADME, organism-based; settings: in vivo; how it was run: as §1
Rattus norvegicus [12] = test: Distribution of radioactivity in liver of Fischer 344 female rat after 2 hr of intravenous administration; assay type: ADME, organism-based; settings: in vivo; how it was run: as §1
Rattus norvegicus [13] = test: Distribution of radioactivity in kidneys of Fischer 344 female rat after 60 min of intravenous administration; assay type: ADME, organism-based, Kidney; settings: in vivo, 1 h
Rattus norvegicus [14] = test: Distribution of radioactivity in brain of Fischer 344 female rat after 7 days of intravenous administration; assay type: ADME, organism-based; settings: in vivo, 168 h; how it was run: as §1
Rattus norvegicus [15] = test: Distribution of radioactivity in Thyroid of Fischer 344 female rat after 7 days of intravenous administration; assay type: ADME, organism-based; settings: in vivo, 168 h; how it was run: as §1
Rattus norvegicus [16] = test: Distribution of radioactivity in liver of Fischer 344 female rat after 4 of days intravenous administration; assay type: ADME, organism-based; settings: in vivo; how it was run: as §2
Rattus norvegicus [17] = test: Distribution of radioactivity in brain of Fischer 344 female rat after 2 hr of intravenous administration; assay type: ADME, organism-based; settings: in vivo; how it was run: as §1
Rattus norvegicus [18] = test: Distribution of radioactivity in lungs of Fischer 344 female rat after 6 hr of intravenous administration; assay type: ADME, organism-based, Lung; settings: in vivo; how it was run: as §2
Rattus norvegicus [19] = test: Distribution of radioactivity in liver of Fischer 344 female rat after 2 min of intravenous administration; assay type: ADME, organism-based; settings: in vivo; how it was run: as §2
Rattus norvegicus [20] = test: Distribution of radioactivity in Thyroid of Fischer 344 female rat after 2 min of intravenous administration; assay type: ADME, organism-based; settings: in vivo; how it was run: as §1
Rattus norvegicus [21] = test: Distribution of radioactivity in heart of Fischer 344 female rat after 2 min of intravenous administration; assay type: ADME, organism-based; settings: in vivo; how it was run: as §1
Rattus norvegicus [22] = test: Distribution of radioactivity in lungs of Fischer 344 female rat after 10 min of intravenous administration; assay type: ADME, organism-based, Lung; settings: in vivo; how it was run: as §2
Rattus norvegicus [23] = test: Distribution of radioactivity in kidneys of Fischer 344 female rat after 6 hr of intravenous administration; assay type: ADME, organism-based, Kidney; settings: in vivo; how it was run: as §1
Rattus norvegicus [24] = test: Distribution of radioactivity in brain of Fischer 344 female rat after 24 hr of intravenous administration; assay type: ADME, organism-based; settings: in vivo; how it was run: as §1
Rattus norvegicus [25] = test: Distribution of radioactivity in lungs of Fischer 344 female rat after 60 min of intravenous administration; assay type: ADME, organism-based, Lung; settings: in vivo, 1 h
How it was run: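 Female Fischer 344 rats, 10-12 weeks, 170-200 g, fed ad libitum. The labelled fatty acid was given in 6% bovine serum albumin via a lateral tail vein under ether anaesthesia. Rats were killed by CO2 anaesthesia and cervical fracture; organs were excised, rinsed, blotted, weighed and counted by Ge(Li) analyzer. Results are mean percent injected dose/g with range.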

Rattus norvegicus [26] = test: Distribution of radioactivity in brain of Fischer 344 female rat after 30 min of intravenous administration; assay type: ADME, organism-based; settings: in vivo, 0.5 h; how it was run: as §1
Rattus norvegicus [27] = test: Distribution of radioactivity in liver of Fischer 344 female rat after 10 min of intravenous administration; assay type: ADME, organism-based; settings: in vivo; how it was run: as §1
Rattus norvegicus [28] = test: Distribution of radioactivity in blood of Fischer 344 female rat after 60 min of intravenous administration; assay type: ADME, organism-based; settings: in vivo, 1 h
Rattus norvegicus [29] = test: Distribution of radioactivity in Thyroid of Fischer 344 female rat after 2 hr of intravenous administration; assay type: ADME, organism-based; settings: in vivo; how it was run: as §1
Rattus norvegicus [30] = test: Distribution of radioactivity in lungs of Fischer 344 female rat after 4 days of intravenous administration; assay type: ADME, organism-based, Lung; settings: in vivo, 96 h; how it was run: as §2
Rattus norvegicus [31] = test: Distribution of radioactivity in heart of Fischer 344 female rat after 30 min of intravenous administration; assay type: ADME, organism-based; settings: in vivo, 0.5 h
Rattus norvegicus [32] = test: Distribution of radioactivity in Thyroid of Fischer 344 female rat after 24 hr of intravenous administration; assay type: ADME, organism-based; settings: in vivo; how it was run: as §1

**Q.** Which results are given for O=C(O)CCCCCCCC[Te]CCCCCCCC[131I]?
**A.** Distribution of radioactivity (Rattus norvegicus [1]): 0.54 dose g-1; Distribution of radioactivity (Rattus norvegicus [2]): 12.1 dose g-1; Distribution of radioactivity (Rattus norvegicus [3]): 0.17 dose g-1; Distribution of radioactivity (Rattus norvegicus [4]): 0.031 dose g-1; Distribution of radioactivity (Rattus norvegicus [5]): 0.68 dose g-1; Distribution of radioactivity (Rattus norvegicus [6]): 0.02 dose g-1; Distribution of radioactivity (Rattus norvegicus [7]): 0.61 dose g-1; Distribution of radioactivity (Rattus norvegicus [8]): 0.016 dose g-1; Distribution of radioactivity (Rattus norvegicus [9]): 0.11 dose g-1; Distribution of radioactivity (Rattus norvegicus [10]): 0.03 dose g-1; Distribution of radioactivity (Rattus norvegicus [11]): 2.01 dose g-1; Distribution of radioactivity (Rattus norvegicus [12]): 1.02 dose g-1; Distribution of radioactivity (Rattus norvegicus [13]): 0.68 dose g-1; Distribution of radioactivity (Rattus norvegicus [14]): < 0.002 dose g-1; Distribution of radioactivity (Rattus norvegicus [15]): 203 dose g-1; Distribution of radioactivity (Rattus norvegicus [16]): 0.02 dose g-1; Distribution of radioactivity (Rattus norvegicus [17]): 0.04 dose g-1; Distribution of radioactivity (Rattus norvegicus [18]): 0.48 dose g-1; Distribution of radioactivity (Rattus norvegicus [19]): 3.71 dose g-1; Distribution of radioactivity (Rattus norvegicus [20]): 6.27 dose g-1; Distribution of radioactivity (Rattus norvegicus [21]): 2.39 dose g-1; Distribution of radioactivity (Rattus norvegicus [22]): 1.11 dose g-1; Distribution of radioactivity (Rattus norvegicus [23]): 0.36 dose g-1; Distribution of radioactivity (Rattus norvegicus [24]): 0.03 dose g-1; Distribution of radioactivity (Rattus norvegicus [25]): 0.75 dose g-1; Distribution of radioactivity (Rattus norvegicus [26]): 0.06 dose g-1; Distribution of radioactivity (Rattus norvegicus [27]): 3.23 dose g-1; Distribution of radioactivity (Rattus norvegicus [28]): 0.64 dose g-1; Distribution of radioactivity (Rattus norvegicus [29]): 166 dose g-1; Distribution of radioactivity (Rattus norvegicus [30]): 0.06 dose g-1; Distribution of radioactivity (Rattus norvegicus [31]): 1.78 dose g-1; Distribution of radioactivity (Rattus norvegicus [32]): 475 dose g-1
